Calls of active or inactive are those of the source. The calls are words filed in the database; no cut-off is given here.

The subject of series [1] is Trypanosoma brucei rhodesiense. Description: Antitrypanosomal activity against bloodstream form of Trypanosoma brucei rhodesiense YTat1.1 assessed as inhibition of growth in log phase after 48 hrs by Cell Titer Blue end-point assay. To be noted: YTat1.1, 48 h. The series is classed as functional, organism-based. In outline: (§1)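 Dose-response: at least 8 final concentrations (50 nM–8 μM, 0.2% DMSO), each in triplicate, on log-phase bloodstream-form cells at 1×10^5 cells/mL. Incubation was 48 h at 37°C, 5% CO2, followed by a 3 h CellTiter-Blue fluorescence read with background subtracted. EC50 was derived from inhibition curves. YTat1.1 was culture-adapted from rat blood in HMI-9 with FBS and Serum Plus; its data come from 2–3 independent experiments. 90-13 was grown in HMI-9 with G418 and hygromycin B.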
For orientation: The colour change of resazurin is a common sign of viable cells or microbes.

Another series concerns MOLT-4. Description: Cytotoxicity against human MOLT4 cells assessed as inhibition of cell growth after 4 days by Cell Titer Blue end-point assay. The series is classed as cell-based. To be noted: MOLT-4, 96 h. In outline: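 MOLT-4 cells in RPMI 1640 with 20% FBS were seeded at 5×10^4 cells/mL and grown 24 h before inhibitor was added. There were 8 concentrations in triplicate, spanning 50 nM to 30 μM final. Treatment lasted 4 days, then CTB was added for 3 h at 37°C. Fluorescence was read at 560Ex/590Em, with cell-free background subtracted and DMSO-only wells taken as 100%. EC50 was fitted from inhibition curves.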

Series [2] deals with Trypanosoma brucei brucei. Description: Antitrypanosomal activity against bloodstream form of Trypanosoma brucei brucei Lister 427 90-13 assessed as inhibition of growth in log phase after 48 hrs by Cell Titer Blue end-point assay. The series is classed as functional, organism-based. The conditions noted are these: Lister 427 90-13, 48 h. In outline:
as §1

A further series has as its system Trypanosoma brucei. Nature of the series: Inhibition of NH3-AU1 epitope-tagged recombinant Trypanosoma brucei AUK1 expressed in procyclic form trypanosome AnTat1.1 assessed as decrease in myelin basic protein phosphorylation at 500 nM preincubated for 5 mins by pull down assay in presence of [gamma-32P]ATP. In outline: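 AU1-tagged TbAUK1 came from procyclic AnTat1.1 cells pretreated with 16 μM MG132 for 3 h. Lysate was pre-cleared and immunoprecipitated overnight at 4°C on AU1 beads. Bead kinase was mixed with 160 μg myelin basic protein in Hepes/KCl/NaF/MgCl2/DTT buffer, pH 7.4, with drug preincubated 5 min. Reactions were started with 8 μM ATP plus [γ-32P]ATP and run 30 min at 30°C. Products were read by SDS-PAGE autoradiography.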

A short description of series [3]: Selectivity ratio of EC50 for human MOLT4 cells to EC50 for bloodstream form of Trypanosoma brucei brucei Lister 427 90-13. Type of series: ADME, cell-based, MOLT-4. The conditions noted are these: read-out: Ratio EC50. The method, boiled down:
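The ratio is MOLT-4 EC50 over T. b. brucei 90-13 EC50. BF 90-13 cells in HMI-9 with G418 and hygromycin B were seeded at 1×10^5 cells/mL and exposed 48 h to 8 concentrations (50 nM–8 μM final, 0.2% DMSO) in triplicate. MOLT-4 cells were treated 4 days. Both were read by CTB fluorescence, with EC50 fitted from inhibition curves.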

Series [4] in a line: Selectivity ratio of EC50 for human MOLT4 cells to EC50 for bloodstream form of Trypanosoma brucei rhodesiense YTat1.1. Type of series: ADME, cell-based, MOLT-4. To be noted: read-out: Ratio EC50. The method, boiled down: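 Ratio of MOLT-4 EC50 to YTat1.1 EC50. MOLT-4 cells were grown in RPMI 1640 with 20% FBS, seeded at 5×10^4 cells/mL and grown 24 h before compound was added. Treatment used 8 triplicate concentrations between 50 nM and 30 μM for 4 days, followed by a 3 h CellTiter-Blue read at 37°C. The parasite EC50 came from a 48 h CellTiter-Blue dose-response (50 nM–8 μM).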

What is called EC50 is the concentration at which the effect is half-maximal. As to `CCc1cccc(CC)c1NC(=O)N1Cc2[nH]nc(NC(=O)c3ccc(N4CCN(C)CC4)cc3)c2C1` [PHA-680632], the 50% effective concentration (EC50) in series [1] was determined as 1.25 µM; with MOLT-4, 0.22 µM; in series [2], 4 µM. Besides, the inhibition result in the series on Trypanosoma brucei was “Active”.

With `CO[C@@H](C(=O)N1Cc2n[nH]c(NC(=O)c3ccc(N4CCN(C)CC4)cc3)c2C1)c1ccccc1` [DANUSERTIB], the values for the selectivity ratio in series [3] and in series [4] were 0.25 and 1, respectively.

As for `CN1CCN(c2ccc(C(=O)Nc3n[nH]c4c3CN(C(=O)Nc3ccccc3)C4)cc2)CC1`, in series [3], the selectivity ratio came out at 0.58. The values for the EC50 (in the series on MOLT-4; in series [2]) were 3.55 µM and 6.1 µM, respectively. Further, the inhibition entry in the series on Trypanosoma brucei was “Active”.

Regarding `CCc1cccc(CC)c1NC(=O)N1Cc2n[nH]c(NC(=O)c3ccc(N4CCN(C)CC4)cc3)c2C1` [PHA-680632], the values for the selectivity ratio in series [3] and in series [4] were 0.06 and 0.18, respectively.

For the molecule `CN1CCN(c2ccc(C(=O)Nc3n[nH]c4c3CN(C(=O)c3ccccc3)C4)cc2)CC1`, the selectivity ratio in series [3] was found to be 0.05. For the same molecule, the EC50 came out at 0.54 µM in the series with MOLT-4 and 11.1 µM in series [2]. Further, the inhibition result in the series on Trypanosoma brucei was “inactive”.

As for `CO[C@@H](C(=O)N1Cc2[nH]nc(NC(=O)c3ccc(N4CCN(C)CC4)cc3)c2C1)c1ccccc1` [DANUSERTIB], the figures for the EC50 in series [1] and in series [2] were 0.15 µM and 0.6 µM, respectively. The inhibition result in the series on Trypanosoma brucei is “Active”.

Consider `Cc1ccc(S(=O)(=O)N2Cc3[nH]nc(NC(=O)c4ccc(N5CCN(C)CC5)cc4)c3C2)cc1`, for which the selectivity ratio in series [3] was 0.16. The EC50 in the series on MOLT-4 worked out at 0.94 µM; in series [2] it was 5.7 µM. Also, the inhibition result in the series on Trypanosoma brucei is “Active”.

Source of the values: ChEMBL document CHEMBL2346529, “The human Aurora kinase inhibitor danusertib is a lead compound for anti-trypanosomal drug discovery via target repurposing” (Eur J Med Chem, 2013).
